Active and inactive are the calls of the source.
How the values were obtained:
[1] = molecular target: T1, Potassium channel subfamily K member 2 (Homo sapiens) (UniProt O95069); assay: Activation of recombinant human TREK1 expressed in HEK293T cells assessed as increase in K+ current amplitude at 30 uM by whole cell voltage clamp electrophysiological analysis; type: cell-based
T1 sequence (whole entry): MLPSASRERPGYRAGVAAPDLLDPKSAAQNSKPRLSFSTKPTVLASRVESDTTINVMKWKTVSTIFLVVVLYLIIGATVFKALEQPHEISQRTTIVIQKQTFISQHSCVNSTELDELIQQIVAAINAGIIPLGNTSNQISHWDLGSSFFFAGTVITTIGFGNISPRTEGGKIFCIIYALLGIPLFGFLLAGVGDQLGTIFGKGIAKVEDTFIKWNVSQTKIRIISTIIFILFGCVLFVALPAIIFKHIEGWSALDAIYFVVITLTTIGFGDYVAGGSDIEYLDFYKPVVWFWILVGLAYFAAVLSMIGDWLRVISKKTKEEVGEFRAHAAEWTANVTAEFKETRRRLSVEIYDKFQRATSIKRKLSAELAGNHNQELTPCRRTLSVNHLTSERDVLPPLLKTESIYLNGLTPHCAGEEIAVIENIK

[2] = system: Mus musculus; assay: Analgesic activity in mouse assessed as increase in tail flick latency time at 5 mg/kg, ip at 52 degC by tail immersion test; type: functional, organism-based
In short: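 Male BALB/c or C57BL/6 mice, 6–8 weeks, acclimated in a holder 15 min/day for 3 days. Distal 3 cm of tail immersed at 5, 20, 40, 46 or 52 °C; flick latency recorded, cut-off 15 s. Compound i.p. in 5% DMSO/5% Tween 80/90% saline (1.25–10 mg/kg at 52 °C; 5 mg/kg across temperatures).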

[3] = system: Mus musculus; assay: Analgesic activity in cerulein-induced mouse model of acute pancreatitis assessed as reduction in myeloperoxidase activity at 10 mg/kg, ip administered at 2 hrs interval for 10 hrs starting from post-first cerulein challenge and measured 12 hrs post-first cerulein challenge; type: functional, organism-based
In short: (§1)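 Cerulein pancreatitis: 7 hourly i.p. injections of 50 µg/kg; 10 mg/kg compound i.p. at 2, 4, 6, 8 and 10 h. Mice killed at 12 h and pancreas harvested for MPO activity and H&E histology. Ten random fields per slide scored blind by two observers for edema, inflammatory infiltration and acinar necrosis; n = 6.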

[4] = system: Mus musculus; assay: (§2) Analgesic activity in cerulein-induced mouse model of acute pancreatitis assessed as reduction in pancreatic necrosis at 10 mg/kg, ip administered at 2 hrs interval for 10 hrs starting from post-first cerulein challenge and measured 12 hrs post-first cerulein challenge by H and E staining based histopathological analysis; type: functional, organism-based; in short: as §1
[5] = system: Mus musculus; assay: as §2, with “inflammatory infiltration” for “necrosis”; type: functional, organism-based; in short: as §1
[6] = system: Mus musculus; assay: as §2, with “edema” for “necrosis”; type: functional, organism-based; in short: as §1
[7] = molecular target: T1, Potassium channel subfamily K member 2 (Homo sapiens); assay: Activation of recombinant human TREK1 expressed in HEK293T cells assessed as increase in K+ current amplitude at 1 mM by whole cell voltage clamp electrophysiological analysis; type: cell-based
[8] = system: Mus musculus; assay: Analgesic activity in mouse model of spared nerve injury assessed as reduction in cold hyperalgesia at 30 mg/kg, ip measured at 7 days interval for up to 21 days post spared nerve injury by cold plantar test; type: functional, organism-based
In short: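 Male mice (BALB/c or C57BL/6, 6-8 weeks) after SNI; compound given i.p. in 5% DMSO, 5% Tween 80, 90% saline. Mice acclimated 3 days on a 6 mm glass plate. A syringe packed with powdered dry ice was applied under the centre of the left hindpaw. Paw withdrawal latency was timed by stopwatch with a 30 s cutoff. Groups compared by unpaired t test or Mann-Whitney.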

## Cc1ccc2nc(-c3ccc(NC(=O)C4CCCC4)cc3)sc2c1
[1]
  Activity: inactive
[2]
  Activity: inactive
[3]
  Activity: inactive
[4]
  Activity: inactive
[5]
  Activity: inactive
[6]
  Activity: inactive

## C[N+](C)(C)CCSS(C)(=O)=O
[7]
  Activity: inactive

## COC(=O)[C@H]1CC[C@@H](C(=O)Nc2ccc(-c3nc4ccc(C)cc4s3)cc2)C1
[1]
  Activity: inactive

## CC(C)C[C@H](CN)CC(=O)O
[8]
  Activity: Active

Reference: ChEMBL document CHEMBL4354866, “TREK Channel Family Activator with a Well-Defined Structure-Activation Relationship for Pain and Neurogenic Inflammation” (J Med Chem, 2020)
